Assay results as given in ChEMBL document CHEMBL3860043, “Non-Acidic Free Fatty Acid Receptor 4 Agonists with Antidiabetic Activity” (J Med Chem, 2016).
In brackets after ≈: the same amount, converted by molar mass. One block for each compound: values may come before it. Activity calls are given as the source filed them. The rule behind the calls is not given here.

Experiments:
[1] = target: T1, Free fatty acid receptor 4 (Homo sapiens) (UniProt Q5NUL3); experiment: Agonist activity at human FFA4 expressed in human Flp-In T-REx293 cells by Fura2-AM dye based calcium mobilization assay relative to 100 uM […]; type: functional, cell-based
T1 sequence (whole entry): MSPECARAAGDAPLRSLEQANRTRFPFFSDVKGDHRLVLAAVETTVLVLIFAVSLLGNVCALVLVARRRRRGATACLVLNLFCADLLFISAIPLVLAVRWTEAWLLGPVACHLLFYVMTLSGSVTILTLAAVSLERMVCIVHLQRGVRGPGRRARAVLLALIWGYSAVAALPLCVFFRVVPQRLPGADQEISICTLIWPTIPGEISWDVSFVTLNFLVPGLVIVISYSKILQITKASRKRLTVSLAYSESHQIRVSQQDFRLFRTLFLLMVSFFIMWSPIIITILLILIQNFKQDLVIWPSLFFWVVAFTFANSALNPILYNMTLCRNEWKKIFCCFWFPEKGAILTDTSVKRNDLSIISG
In short: (§1)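 Flp-In T-REx 293 cells with doxycycline-inducible human FFA4 seeded at 50000 cells/well and induced overnight with 100 ng/ml doxycycline. Loaded with Fura2-AM for 45 min, washed three times in HBSS, equilibrated 15 min, then ligand added. Emission at 510 nm with 340/380 nm excitation; response is the change in 340:380 ratio. Efficacy relative to 100 µM reference agonist; 2-4 independent experiments, sigmoidal fits.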

[2] = target: T2, Free fatty acid receptor 1 (Homo sapiens, UniProt O14842); experiment: Antagonist activity against human FFA1 expressed in human Flp-In T-REx293 cells assessed as as reduction in TUG424-induced response by Fura2-AM dye based calcium mobilization assay; type: functional, cell-based
T2 sequence (O14842 whole entry): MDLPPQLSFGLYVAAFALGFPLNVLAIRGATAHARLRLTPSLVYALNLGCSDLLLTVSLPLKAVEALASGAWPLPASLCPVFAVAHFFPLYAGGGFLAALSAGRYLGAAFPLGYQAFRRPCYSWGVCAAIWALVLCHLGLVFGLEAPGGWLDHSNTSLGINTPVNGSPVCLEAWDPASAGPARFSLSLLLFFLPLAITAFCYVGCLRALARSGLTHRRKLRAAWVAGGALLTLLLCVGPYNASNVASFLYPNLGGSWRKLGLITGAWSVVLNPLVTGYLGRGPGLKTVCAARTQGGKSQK
In short: (§2)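 Flp-In T-REx 293 cells with inducible human FFA1, seeded at 50000 cells/well and induced with 100 ng/ml doxycycline after 3-4 h adherence. Next day loaded with Fura2-AM for 45 min, washed, then preincubated 15 min in HBSS with test ligand before 300 nM agonist challenge. Fura2 340:380 ratio change read at 510 nm emission. Inhibition expressed as % reduction of the agonist response.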

[3] = target: T2, Free fatty acid receptor 1; experiment: Antagonist activity against human FFA1 expressed in human Flp-In T-REx293 cells assessed as as reduction in 300 nM TUG424-induced response by Fura2-AM dye based calcium mobilization assay relative to untreated control; type: functional, cell-based; in short: as §2
[4] = target: T1, Free fatty acid receptor 4 (Homo sapiens); experiment: Agonist activity at C-terminal YFP-tagged human FFA4 expressed in HEK293 cells in presence of coelentrazine h by BRET based beta-arrestin-2 interaction assay relative to 100 uM […]; type: cell-based
In short: (§3)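 HEK293 cells co-transfected with C-terminal eYFP-fused human FFA4 and β-arrestin-2–Renilla luciferase; plated 24 h post-transfection, used 24 h later. After an HBSS wash, coelenterazine h (2.5 µM) for 15 min, with ligands present for the final 5 min, 37 °C. BRET taken as the 535/475 nm emission ratio. Efficacy relative to 100 µM reference agonist. Three-parameter sigmoidal fits; mean ± S.E. of 2-4 independent experiments.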

[5] = target: T3, Free fatty acid receptor 4 (Homo sapiens, UniProt Q5NUL3); experiment: Agonist activity at human FFA4 expressed in human Flp-In T-REx293 cells by Fura2-AM dye based calcium mobilization assay; type: functional, cell-based; in short: as §1
T3 sequence (Q5NUL3 whole entry): T1 sequence (whole entry)

[6] = target: T3, Free fatty acid receptor 4; experiment: Agonist activity at C-terminal YFP-tagged human FFA4 expressed in HEK293 cells in presence of coelentrazine h by BRET based beta-arrestin-2 interaction assay; type: cell-based; in short: as §3
[7] = target: T4, Free fatty acid receptor 4 (Mus musculus, UniProt Q7TMA4); experiment: Agonist activity mouse FFA4 by BRET based beta-arrestin-2 interaction assay
T4 sequence (Q7TMA4 whole entry): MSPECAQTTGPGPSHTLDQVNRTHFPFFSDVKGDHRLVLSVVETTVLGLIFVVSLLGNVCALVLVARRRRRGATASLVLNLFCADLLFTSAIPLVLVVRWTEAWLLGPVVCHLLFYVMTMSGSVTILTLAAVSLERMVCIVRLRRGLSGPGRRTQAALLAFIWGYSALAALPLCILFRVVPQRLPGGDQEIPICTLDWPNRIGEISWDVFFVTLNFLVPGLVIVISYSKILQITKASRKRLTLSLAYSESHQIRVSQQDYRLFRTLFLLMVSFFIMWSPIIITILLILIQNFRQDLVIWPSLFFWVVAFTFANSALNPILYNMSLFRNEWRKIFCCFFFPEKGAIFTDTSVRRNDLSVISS
In short: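 Mouse FFA4 fused C-terminally to eYFP, co-transfected into HEK293 cells with β-arrestin-2–Renilla luciferase. After an HBSS wash, coelenterazine h (2.5 µM) for 15 min, with ligand added for the last 5 min, 37 °C. BRET read as the 535/475 nm luminescence ratio. Three-parameter sigmoidal curve fitting; 2-4 independent experiments.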

[8] = Solubility in FaSSIF solution; type: physicochemical
Mus musculus [9] = experiment: Toxicity in wild type DIO mouse assessed as reduction in body weight at 10 mg/kg, po dosed daily over 3 week period administered 15 mins before oral glucose challenge on first day measured after 21 days; type: organism-based; parameters: scale not given: the % may be the effect or the level left; conditions: in vivo, 504 h
Mus musculus [10] = experiment: Reduction in fasting plasma insulin level in wild type DIO mouse at 10 mg/kg, po dosed daily over 3 week period administered 15 mins before oral glucose challenge on first day measured after 21 days by ELISA; type: functional, organism-based
In short: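 DIO wild-type and FFA4(-/-) littermates (63% fat diet for 5 months) dosed 10 mg/kg po once daily for 21 days. Fasting blood collected into EDTA and spun at 3,000 g for 5 min at 4 °C; plasma stored at -80 °C. Insulin measured in duplicate by murine insulin ELISA, absorbance at 450 nm.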

[11] = Effect on food intake level in wild type DIO mouse at 10 mg/kg, po dosed daily over 3 week period administered 15 mins before oral glucose challenge on first day measured after 21 days; type: ADME, organism-based; conditions: in vivo, 504 h
Mus musculus [12] = experiment: Toxicity in FFA4 (-/-) DIO mouse assessed as weight gain in at 10 mg/kg, po dosed daily over 3 week period administered 15 mins before oral glucose challenge on first day measured after 21 days; type: organism-based; conditions: in vivo, 504 h
Homo sapiens [13] = species: Homo sapiens; experiment: Selectivity for human FFA4 over human FFA1
Mus musculus [14] = experiment: Increase in plasma insulin level in wild type DIO mouse at 10 mg/kg, po dosed daily over 3 week period administered 15 mins before oral glucose challenge on first day measured 30 mins after glucose challenge by ELISA; type: functional, organism-based
Homo sapiens [15] = species: Homo sapiens; experiment: Selectivity for human FFA4 over FFA2 (unknown origin)
Mus musculus [16] = experiment: Toxicity in FFA4 (-/-) DIO mouse assessed as reduction in body weight at 10 mg/kg, po dosed daily over 3 week period administered 15 mins before oral glucose challenge on first day measured after 21 days; type: organism-based; conditions: in vivo, 504 h
[17] = Effect on water intake level in FFA4 (-/-) DIO mouse at 10 mg/kg, po dosed daily over 3 week period administered 15 mins before oral glucose challenge on first day measured after 21 days; type: ADME, organism-based; conditions: in vivo, 504 h
[18] = Effect on food intake level in FFA4 (-/-) DIO mouse at 10 mg/kg, po dosed daily over 3 week period administered 15 mins before oral glucose challenge on first day measured after 21 days; type: ADME, organism-based; conditions: in vivo, 504 h
[19] = Lipophilicity, log D of the compound at pH 7.4; type: physicochemical; conditions: buffer
Mus musculus [20] = experiment: Reduction in plasma glucose level in wild type DIO mouse at 10 mg/kg, po dosed daily over 3 week period administered 15 mins before oral glucose challenge on first day by OGTT method; type: functional, organism-based
In short: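 Male wild-type and FFA4(-/-) littermates (C57Bl6 background) fed 63% high-fat diet from 6 weeks of age for 5 months. On day 0, fasted 5 h, dosed 10 mg/kg po, then given glucose 3 g/kg po 15 min later. Tail blood sampled from -30 to 180 min; glucose measured in duplicate by colorimetric glucose oxidase assay. n=9 per group; two-way ANOVA with Bonferroni post hoc test.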

Homo sapiens [21] = species: Homo sapiens; experiment: Selectivity for human FFA4 over FFA3 (unknown origin)
Mus musculus [22] = experiment: Reduction in plasma glucose level in mouse at 10 mg/kg, po dosed 15 mins before oral glucose challenge by OGTT method; type: functional, organism-based
In short: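 Mice fasted 5 h and given compound orally at 10 mg/kg, 15 min before an oral glucose load of 3 g/kg. Tail-tip blood sampled under local anesthetic 30 min before and immediately before the load, and at 30, 60, 90, 120 and 180 min after it. Glucose measured in duplicate by glucose oxidase colorimetric assay; n=6 mice per group.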

[23] = target: T4, Free fatty acid receptor 4; experiment: Agonist activity mouse FFA4 by Gq-dependent calcium mobilization assay; type: functional
Mus musculus [24] = experiment: Reduction in glucose level in wild type DIO mouse at 10 mg/kg, po dosed daily over 3 week period administered 15 mins before oral glucose challenge on first day measured after 21 days by OGTT method; type: functional, organism-based
[25] = Effect on water intake level in wild type DIO mouse at 10 mg/kg, po dosed daily over 3 week period administered 15 mins before oral glucose challenge on first day measured after 21 days; type: ADME, organism-based; conditions: in vivo, 504 h
[26] = Solubility in PBS buffer; type: physicochemical

Emax [1]: 29% | IC50 [2]: 0.617 µM | Imax [3]: 43% | Emax [4]: 87% | EC50 [5]: 2340 nM | EC50 ([6]; read-out: pEC50 (converted)): 1660 nM
SMILES: N#Cc1ccc(Oc2cc(F)cc(N3Cc4ccccc4S3(=O)=O)c2)cc1

EC50 [7]: 479 nM | solubility [8]: 14 µM (≈ 4.99 µg/mL) | Emax [1]: 130% | Selectivity ratio (Homo sapiens [13]): > 300 | IC50 [2]: > 100 µM | Selectivity ratio (Homo sapiens [15]): > 300 | Emax [4]: 98% | EC50 [5]: 234 nM | logD [19]: 3.17 | Selectivity ratio (Homo sapiens [21]): > 300 | EC50 [23]: 148 nM | EC50 ([6]; read-out: EC50): 128 nM | EC50 ([6]; read-out: pEC50 (converted)): 123 nM | solubility [26]: 1.3 µM (≈ 0.463 µg/mL)
SMILES: O=S1(=O)c2ccccc2CN1c1cc(F)cc(Oc2ccccn2)c1
Activity (Mus musculus [9]): 7 to 9% | Activity (Mus musculus [10]): Active | Activity [11]: Non-Toxic | Activity (Mus musculus [12]): Non-Toxic | Activity (Mus musculus [14]): Active | Activity (Mus musculus [16]): Non-Toxic | Activity [17]: Non-Toxic | Activity [18]: Non-Toxic | Activity (Mus musculus [20]): Active | Activity (Mus musculus [22]): Active | Activity (Mus musculus [24]): Active | Activity [25]: Non-Toxic

Emax [1]: 105% | IC50 [2]: 0.174 µM | Imax [3]: 39% | Emax [4]: 95% | EC50 [5]: 209 nM | EC50 ([6]; read-out: pEC50 (converted)): 245 nM
SMILES: O=S1(=O)c2ccccc2CN1c1cccc(Oc2ccccc2)c1

Emax [1]: 14% | IC50 [2]: 25.1 µM | Imax [3]: 51% | Emax [4]: 87% | EC50 [5]: 4470 nM | EC50 ([6]; read-out: pEC50 (converted)): 2630 nM
SMILES: Cc1cccc(Oc2cc(F)cc(N3Cc4ccccc4S3(=O)=O)c2)c1

Emax [1]: 78% | IC50 [2]: 3.89 µM | Imax [3]: 47% | Emax [4]: 101% | EC50 [5]: 380 nM | EC50 [6]: < 10000 nM | EC50 ([6]; read-out: pEC50 (converted)): 234 nM
SMILES: O=S1(=O)c2ccccc2CN1c1cc(F)cc(Oc2ccccc2)c1

Emax [1]: 93% | IC50 [2]: > 100 µM | Emax [4]: 102% | EC50 [5]: 1020 nM | EC50 ([6]; read-out: pEC50 (converted)): 1550 nM
SMILES: O=S1(=O)c2ccccc2CN1c1cccc(Oc2ccccn2)c1

IC50 [2]: 8.13 µM | Imax [3]: 68% | Emax [4]: 76% | EC50 ([6]; read-out: pEC50 (converted)): 5370 nM
SMILES: CCCCc1ccc(NS(=O)(=O)c2ccc(F)cc2)cc1

Emax [4]: 39% | EC50 ([6]; read-out: pEC50 (converted)): 16600 nM
SMILES: O=S(=O)(Nc1cc(F)cc(Oc2cccnc2)c1)c1ccc(F)cc1

Emax [1]: 115% | IC50 [2]: > 100 µM | Emax [4]: 107% | EC50 [5]: 302 nM | logD [19]: 3.12 | EC50 [23]: 83.2 nM | EC50 ([6]; read-out: pEC50 (converted)): 437 nM | solubility [26]: 11 µM (≈ 3.92 µg/mL)
SMILES: O=S1(=O)c2ccccc2CN1c1cc(F)cc(Oc2cccnc2)c1
Activity (Mus musculus [22]): Active

IC50 [2]: 10 µM | Imax [3]: 100%
SMILES: Cc1ccc(S(=O)(=O)Nc2ccc(Oc3ccccc3)cc2)cc1

IC50 [2]: 3.39 µM | Imax [3]: 52% | Emax [4]: 83% | EC50 ([6]; read-out: pEC50 (converted)): 5750 nM
SMILES: N#Cc1cccc(Oc2cc(F)cc(N3Cc4ccccc4S3(=O)=O)c2)c1
